Test results from PMC6800822 (Bioconjugate chemistry, 2019).
Square brackets hold non-standard residues; d marks the D form. Peptide text beside a SMILES is read from it. * marks the point of attachment. Acetyl(thymin-1-yl) = Cc1cn(CC(=O)*)c(=O)[nH]c1=O; NBD = O=[N+]([O-])c1ccc(*)c2nonc12

Key:
[1] = assay type: cell-based
T98G cells [2] = test: Cellular uptake and distribution by fluorescence imaging; assay type: cell-based
Summary of the method: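 T98G cells incubated with the test peptide at 100 or 200 μM and imaged by confocal fluorescence microscopy after 2 h. Counterstains used: Hoechst 33342 for nuclei, fibrillarin immunofluorescence for nucleoli, and ER Tracker. Localisation to lysosomes was also assessed.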

[3] = CD spectra, secondary structure inferred by DichroWeb; assay type: physicochemical; details: 200 μM
[4] = test system: phospho-Ser139-H2AX (γH2AX); test: Immunofluorescence of γH2AX; assay type: cell-based; details: T98G cells, 200 μM, 2 h
[5] = test system: RNA extracted from T98G cells; test: Interaction with total RNA extracted from T98G cells in PBS buffer
HeLa = test: Nucleolus targeting in HeLa cells; assay type: cell-based
MES-SA/Dx5 = test: Nucleolus targeting in MES-SA/Dx5 cells; assay type: cell-based
Saos-2 = test: Nucleolus targeting in Saos-2 cells; assay type: cell-based
T98G cells [6] = details: 50 uM; cited from earlier work

With `Cc1cn(CC(=O)N[C@H](Cc2ccccc2)C(=O)N[C@H](Cc2ccccc2)C(=O)N[C@H](CCCCN)C(=O)N[C@H](CCCCN)C(=O)N[C@H](Cc2ccccc2)C(=O)N[C@H](CCCCN)C(=O)N[C@H](CC(C)C)C(=O)N[C@H](CCCCN)C(=O)N[C@H](CC(C)C)C(=O)N[C@H](CCCCNc2ccc([N+](=O)[O-])c3nonc23)C(=O)O)c(=O)[nH]c1=O` [D-1] ({Acetyl(thymin-1-yl)}-[dF][dF][dK][dK][dF][dK][dL][dK][dL][dK](NBD)-OH; N-terminus and C-terminus assumed) the IC50 [1] was 86.2 µM, the Cell entry (T98G cells [2]; 100 μM, fluorescence imaging) was “hardly enters the cells” and the Cellular distribution (T98G cells [2]; 200 μM, 2 h, fluorescence imaging) was “bright fluorescent puncta in cell nucleus”. The Lysosomal localisation (T98G cells [2]; 200 μM, fluorescence imaging) was “only slightly localized in the lysosome”, the “Cellular uptake at 4 °C” value (T98G cells [2]; 4 °C, 1 h) was “hardly exhibit any fluorescence” and the unordered structures content [3] was 28%. The α-helix content [3] was 36%, the β-sheet content [3] was 13% and the β-turns content [3] was 23%. For the same molecule, the “γH2AX foci formation (DNA damage)” value [4] was “leads to γH2AX foci formation”, the “Interaction with RNA” value [5] was “form precipitates that resist ribonuclease” and the Nucleolus targeting (HeLa) was “able to target nucleoli”. For the same molecule, the Nucleolus targeting (MES-SA/Dx5) was “able to target nucleoli”, the Nucleolus targeting (Saos-2) was “able to target nucleoli” and the “Effect on cells at low concentration” value (T98G cells [6]) was “innocuous to the cells”.
